The source of these data is ChEMBL document CHEMBL4431316, “New 6-Aminoquinoxaline Derivatives with Neuroprotective Effect on Dopaminergic Neurons in Cellular and Animal Parkinson Disease Models” (J Med Chem, 2016).

A short description of test [1]: Neuroprotective activity in Sprague-Dawley rat DA neuron death PD model assessed as survival of Th immunopositive cells at 50 uM after 10 days by immunofluorescence assay. It is filed as functional. Particulars: 240 h, read-out: Survival. An outline of the steps:
(§1)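 Midbrain cultures in which DA neurons die spontaneously and selectively through a mechanism involving immature astrocytes and calcium dyshomeostasis. Compounds were present for 10 days in vitro, screened at 50 µM (100 µM for one analog) and retested at 10 µM. dbcAMP 1 mM served as reference. Surviving TH+ neurons were counted and expressed as % of corresponding untreated control cultures.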

A short description of test [2]: Neuroprotective activity in Sprague-Dawley rat DA neuron death PD model assessed as survival of Th immunopositive cells at 10 uM after 10 days by immunofluorescence assay relative to control. Type of test: functional. As to conditions: 240 h, read-out: Survival. An outline of the steps:
as §1

In test [3] the test system is Astrocyte. Nature of the test: Neuroprotective activity in Sprague-Dawley rat astrocytes assessed as effect on vimentin positive cell density and morphology at 10 uM by fluorescence microscopic method. It is filed as functional, cell-based. An outline of the steps: (§2)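 Midbrain cultures labelled for vimentin, a glial marker. Density and morphology of glial cells scored semi-quantitatively by fluorescence microscopy. Compounds tested at 10 and 50 µM, one at 100 µM; dbcAMP as reference.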

For test [4], the system named is Astrocyte. As to the kind of experiment: Neuroprotective activity in Sprague-Dawley rat astrocytes assessed as effect on vimentin positive cell density and morphology at 50 uM by fluorescence microscopic method. Type of test: functional, cell-based. In short, it runs like this:
as §2

Test [5] has as its system Astrocyte. As to the kind of experiment: Neuroprotective activity in Sprague-Dawley rat astrocytes assessed as [methyl-3H]thymidine incorporation at 10 to 50 uM after 8 days by liquid scintillation counting assay relative to control. Type of test: functional. An outline of the steps:
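Glial proliferation in midbrain cultures measured as [methyl-3H]-thymidine incorporation at 8 DIV, with test compound 10-50 µM. DbcAMP 1 mM as positive control. Expressed as % of control.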

The species entered for test [6] is Rattus norvegicus. Nature of the test: Neuroprotective activity in Sprague-Dawley rat DA neuron death PD model assessed as increase in [2,5,6-3H]DA uptake at 10 to 50 uM after 10 days by liquid scintillation counting spectrometric analysis. Type of test: functional. In short, it runs like this: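 Midbrain cultures in which DA neurons die spontaneously and selectively. Treated with test compound (10-50 µM) or dbcAMP (1 mM, reference) up to 10 DIV. Tritium-labeled DA uptake quantified as a marker of DA cell function and differentiation. Uptake rate per TH+ neuron also derived. *P < 0.05 vs control.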

Test [7] is filed under the species Rattus norvegicus. Nature of the test: Neuritogenic activity in Sprague-Dawley rat DA neuron death PD model assessed as development of neurite network in Th immunopositive cells at 10 to 50 uM after 10 days by microscopic analysis relative to control. Type of test: functional, cell-based. In short, it runs like this:
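Midbrain cultures treated or not with test compound (10-50 µM) for 10 DIV, then immunostained for TH. Neuritic network of TH+ neurons examined microscopically against control neurons. DbcAMP 1 mM as reference protective molecule.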

The species entered for test [8] is Rattus norvegicus. As to the kind of experiment: Neuroprotective activity in Sprague-Dawley rat DA neuron death PD model assessed as inhibition of calcium mobilization at 50 uM after 10 days in presence of RyR channel blocker dantrolene. Type of test: functional. On the technique in general: Calcium flux is commonly read through the fluorescence of an indicator in the cells.

For test [9], the species on record is Rattus norvegicus. As to the kind of experiment: Neuroprotective activity in Sprague-Dawley rat DA neuron death PD model assessed as inhibition of calcium mobilization at 50 uM after 10 days in presence of L-type voltage gated calcium channel blocker nifedipine. It is filed as functional.
For test [10], the species on record is Rattus norvegicus. Nature of the test: Neuroprotective activity in Sprague-Dawley rat DA neuron death PD model assessed as survival of Th immunopositive cells at 50 uM after 10 days in presence of anti-GDNF antibody by immunofluorescence assay. Type of test: functional.
For test [11], the species on record is Rattus norvegicus. As to the kind of experiment: Neuroprotective activity in Sprague-Dawley rat DA neuron death PD model assessed as survival of Th immunopositive cells treated at 10 to 50 uM in presence of GDNF for 10 days followed by deprivation of GDNF for next 5 days by immunofluorescence assay. It is filed as functional. In short, it runs like this:
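Midbrain cultures kept with GDNF (20 ng/ml) for 10 days, then deprived of GDNF from 11 to 15 DIV, with test compound 10-50 µM. TH+ neurons counted and compared with cultures kept on GDNF to 15 DIV. P < 0.05 vs GDNF-treated and vs GDNF-deprived cultures.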

For test [12], the species on record is Rattus norvegicus. As to the kind of experiment: Antioxidant activity in Sprague-Dawley rat DA neuron assessed as reduction in ferrous iron-mediated neuron death at 5 uM. Type of test: functional. An outline of the steps: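 Midbrain cultures with DA cell death driven by a Fenton-type reaction, ferrous iron reacting with molecular oxygen in the medium (chronic oxidative stress). Test compound 1-10 µM; desferrioxamine 10 µM as positive control. Readout is DA neuron (TH+) survival. P < 0.05 vs control cultures.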

Test [13] has as its system Mus musculus. Nature of the test: Neuroprotective activity against MPTP-induced C57BL/6 mouse SN DA neuron toxicity model assessed as survival of Th immunopositive cells at 25 mg/kg/day, po bid pretreated for 3 days followed by MPTP challenge and further administration of compound up to day 11 by immunohistochemical analysis (reference value: 61 +/- 5%). It is filed as functional. As to conditions: C57BL/6, po. An outline of the steps:
(§3)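 C57BL/6 mice given sub-chronic MPTP treatment. Test agent given per os twice daily (2x25 or 2x50 mg/kg/day) for 11 days. TH+ neurons counted in one hemisphere per mouse. Expressed as % of vehicle-treated mice, mean ± SEM, n=9-12.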

In test [14] the test system is Mus musculus. As to the kind of experiment: Neuroprotective activity against MPTP-induced C57BL/6 mouse SN DA neuron toxicity model assessed as survival of Th immunopositive cells at 50 mg/kg/day, po bid pretreated for 3 days followed by MPTP challenge and further administration of compound up to day 11 by immunohistochemical analysis relative to control. It is filed as functional. As to conditions: C57BL/6, po. An outline of the steps: as §3

The target of test [15] is T1, Amine oxidase [flavin-containing] B (Rattus norvegicus, UniProt P19643).
T1 sequence (P19643 whole entry): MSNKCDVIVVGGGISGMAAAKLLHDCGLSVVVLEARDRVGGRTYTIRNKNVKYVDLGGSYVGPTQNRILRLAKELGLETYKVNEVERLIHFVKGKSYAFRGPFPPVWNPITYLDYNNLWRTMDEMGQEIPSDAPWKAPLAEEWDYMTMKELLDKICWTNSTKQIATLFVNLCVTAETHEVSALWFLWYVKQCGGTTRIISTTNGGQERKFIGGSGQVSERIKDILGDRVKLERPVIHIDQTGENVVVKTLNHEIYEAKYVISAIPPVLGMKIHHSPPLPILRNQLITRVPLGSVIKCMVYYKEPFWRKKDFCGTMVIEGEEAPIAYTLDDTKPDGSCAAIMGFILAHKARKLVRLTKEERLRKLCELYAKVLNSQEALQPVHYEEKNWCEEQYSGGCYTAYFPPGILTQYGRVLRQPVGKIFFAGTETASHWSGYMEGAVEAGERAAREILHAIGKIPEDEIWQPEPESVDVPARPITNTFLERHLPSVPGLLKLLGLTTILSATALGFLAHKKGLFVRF
Nature of the test: Inhibition of rat mitochondrial MAO-B using DAB as substrate incubated for 30 mins by HPLC analysis.

The test system of test [16] is Mus musculus. As to the kind of experiment: Neuroprotective activity against MPTP-induced C57BL/6 mouse DA neuron toxicity model assessed as restoration of striatal DA level at 25 mg/kg/day, po bid pretreated for 3 days followed by MPTP challenge and further administration of compound up to day 11 by HPLC method (reference value: 28 +/- 2%). It is filed as functional.

Test [17] concerns Mus musculus. Nature of the test: Neuroprotective activity against MPTP-induced C57BL/6 mouse DA neuron toxicity model assessed as restoration of striatal HVA level at 25 mg/kg/day, po bid pretreated for 3 days followed by MPTP challenge and further administration of compound up to day 11 by HPLC method (reference value: 53 +/- 3%). Type of test: functional.
For test [18], the system named is Mus musculus. Nature of the test: Neuroprotective activity against MPTP-induced C57BL/6 mouse DA neuron toxicity model assessed as reduction of striatal DA turnover at 25 mg/kg/day, po bid pretreated for 3 days followed by MPTP challenge and further administration of compound up to day 11 by HPLC method. Type of test: functional. Also noted: scale not given: the % may be the effect or the level left.

The subject of test [19] is Mus musculus. As to the kind of experiment: Neuroprotective activity against MPTP-induced C57BL/6 mouse DA neuron toxicity model assessed as restoration of striatal DA level at 50 mg/kg/day, po bid pretreated for 3 days followed by MPTP challenge and further administration of compound up to day 11 by HPLC method. It is filed as functional, organism-based.
For test [20], the system named is Mus musculus. As to the kind of experiment: Neuroprotective activity against MPTP-induced C57BL/6 mouse DA neuron toxicity model assessed as restoration of striatal HVA level at 50 mg/kg/day, po bid pretreated for 3 days followed by MPTP challenge and further administration of compound up to day 11 by HPLC method. It is filed as functional, organism-based.
The subject of test [21] is Mus musculus. Nature of the test: Neuroprotective activity against MPTP-induced C57BL/6 mouse DA neuron toxicity model assessed as decrease in striatal DOPAC level at 50 mg/kg/day, po bid pretreated for 3 days followed by MPTP challenge and further administration of compound up to day 11 by HPLC method. Type of test: functional, organism-based.

The source made the active and inactive calls. No cut-off for these calls is given here.

Regarding `Nc1ccc2ncc(-c3ccccc3)nc2c1`, in [1], the viability at 50 µM is 226%. In test [2], the viability at 10 µM worked out at 152%. Moreover, the outcome with Astrocyte [3] and in the test on Astrocyte [4] was inactive. Moreover, the Activity is reported as 93.8% in the test on Astrocyte [5], 39% in the test on Mus musculus [16], 64% in the test on Mus musculus [17] and 36% with Mus musculus [18]. In addition, the result in the test listed under Rattus norvegicus [6], in the test listed under Rattus norvegicus [7], in the test listed under Rattus norvegicus [10], in the test filed under Rattus norvegicus [11], in the test filed under Rattus norvegicus [12] and with Mus musculus [19] was Active. For the same compound, the result in the test on Mus musculus [20] and in the test with Mus musculus [21] was Active. In the test listed under Rattus norvegicus [8], the inhibition result was “inactive”. For the same compound, the inhibition entry in the test filed under Rattus norvegicus [9] was “Active”. For the same compound, in the test on Mus musculus [13], the survival at 25 mg/kg/day stood at 78%. In addition, in the test with Mus musculus [14], the survival at 50 mg/kg/day worked out at 91%. Moreover, the IC50 in test [15] is 513 µM.

One may read the IC50 as the concentration at which inhibition is half-maximal.
